Reference: PMC6847114 (Nucleic Acids Research, 2019)

Assays:
HeLa cells = type: cell-based; conditions: Ru 100 μM + HCPs 300 μM; for Nuclear uptake of [Ru(bpy)2(dppz)]^2+ in full medium: full medium containing serum, CLSM
[1] = ref [53],[54]; cited from earlier work
[2] = ref [52]; cited from earlier work
[3] = n-Octanol/aqueous partitioning; type: physicochemical; conditions: n-octanol / Tris–HCl buffer 10 mM pH 7.4, Ru 100 μM
Summary of the method: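 Shake-flask partitioning of the Ru complex between n-octanol and aqueous Tris–HCl (10 mM, pH 7.4), run with or without highly chlorinated phenols (penta-, tetra- or trichlorophenols) at different Ru:phenol ratios. The complex was quantified in each phase by UV-vis absorbance. Ion-pair lipophilicity is reported as n-octanol-phase absorption intensity at Ru/phenol 1:10, multiplied by 10.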

Row | SMILES | Nuclear uptake of [Ru(bpy)2(dppz)]^2+ in full medium (HeLa cells) | Cellular and nuclear uptake of [Ru(bpy)2(dppz)]^2+ by luminescence (HeLa cells; serum-free medium, flow cytometry and CLSM) | pKa [1] | log Kow [2] | Lipophilicity of the ion-pairing complex formed with [Ru(bpy)2(dppz)]Cl2 [3]
1 | Oc1cc(Cl)c(Cl)c(Cl)c1Cl [2,3,4,5-TeCP, 2,3,4,5-tetrachlorophenol] | facilitated | most effective | 5.64 | 4.95 | least hydrophobic
2 | Oc1c(Cl)c(Cl)c(Cl)c(Cl)c1Cl [PCP, pentachlorophenol] | facilitated |  |  | 5.01 | most lipophilic
